Assay results: the EternaBench riboswitch data

Test system: MS2 coat protein
Assay: apparent Kd, MS2 coat protein; higher = weaker binding; RNA-MaP array; FMN 200 µM where present
Procedure, shortened: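 Green signal from SNAP-549-labelled MS2 coat protein was normalised to red-channel RNA signal and to the median Fmax of control clusters. The protein was titrated from 0.7 or 1.5 nM, doubling to 3 µM, without and then with constant ligand, over designs transcribed by stalled E. coli RNA polymerase on Illumina sequencing-chip clusters, in 100 mM Tris-HCl pH 7.5, 80 mM KCl, 4 mM MgCl2, BSA, DTT, yeast tRNA and Tween-20. The apparent Kd is the median of filtered per-cluster binding-curve fits.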

[1] = designed as: OFF switch for flavin mononucleotide, no ligand
[2] = ligand present: flavin mononucleotide, designed as: OFF switch for flavin mononucleotide
[3] = designed as: ON switch for flavin mononucleotide, no ligand
[4] = ligand present: flavin mononucleotide, designed as: ON switch for flavin mononucleotide

| Sequence | apparent Kd [1] [nM] | apparent Kd [2] [nM] | apparent Kd [3] [nM] | apparent Kd [4] [nM] |
| --- | --- | --- | --- | --- |
| CGCAUGUAAGGAUAUUAGUAGUAGUCAGAAUAGACUAUUACUGAGAAGGUACAUGAGGAUCACCCAUGUUAGCG | 117 | 592 |  |  |
| CGCUAUGAUGGGUUUAAUGGAGCAUAGGAUAUGCUUGUACAUGAGGAUCACCCAUGUUAUAUUGUGCAGAAGGGUGCAUUUGCG |  |  | 433 | 157 |
| CGCUGUCACGCAGGAUAUGCAAUGGAUUACAUUGCAGAAGGGCGAUCACAUGAGGAUCACCCAUGUGUAGACAGUGAAGAAGAG |  |  | 738 | 45.8 |
| CGGACCGGCUCAGGAUAUGGGUGCUCAAAAGACAUGAGGAUCACCCAUGUCUCAAGCUGUGCACAUCAGAAGGGAGCUUCGGGU |  |  | 13.3 | 16.3 |
| CGGCAAGUCACAGGAUAUGGUGAUGUACAUGAGGAUCACCCAUGUCCGUCUUCUCUCACAAGAUGCCAGAAGGGUGACCUCCGG |  |  | 760 | 131 |
| CGGCAUCAUGUAGGAUAUGCGUGGCGAAGCUAUGCAGAAGGACAUGAGGAUCACCCAUGUCUUACUGUGCGUACACAGUUGCCG | 6.29 | 11.2 |  |  |
| CGGCCCUAUCGAGGAUAUAAGUCUAGGACAUGAGGAUCACCCAUGUAUGUCUUAGAAGGCGAUAGGGCCAGCCUGUUACAGGCA |  |  | 29.7 | 6.23 |
| CGGGAGGAAGGAUAUACACGGCCUCCUAGAAUAAAUCCUGGACAUGAGGAUCACCCAUGUAGAAGGUCCACCGA | 18.9 | 24.4 |  |  |
| CGGUACAUCGGAGGAUAUCAUGUAAAUACAUGAGGAUCACCCAUGUCGAUGGAGACAUCGGAGAUUGAGAAGGCCGAUGUACCG |  |  | 186 | 9.27 |
| CGUAACUACAUAGGAUAUUGAUACAUGAGGAUCACCCAUGUUUUUGGGAUUAGUUUAAUAUUAAGCAAGAAGGAUGAAGUUACG |  |  | 45.4 | 31.1 |
| CGUACUGAAGUAAGGAUAUUGUCUCGGAUACGAAACAAGAAGGUACAUGAGGAUCACCCAUGUUGACAGUACGA | 16.6 | 16.7 |  |  |
| CGUCGAUACCAGAAGGACAUGAGGAUCACCCAUGUAGGAUAUGGGUGACCGGGAUGGUGGACACGGUGCCCGGGCACAUGCGAC |  |  | 81.8 | 14.9 |
| CGUGAAAACAUAGGAUAUUGUUACAUGAGGAUCACCCAUGUCAACCAUUUAUCUCAAAUUGUUGACAAGAAGGAUGAGGUCACG |  |  | 118 | 38.9 |
| CGUGCAUAUGUAGGAUAUGGUUAUCUAUGUCUAGUUACUAGACAUAGAUAACCAGAAGGACAUGAGGAUCACCCAUGUUGCACG | 12.8 | 24.2 |  |  |
| CGUGCGUAUGUGAGGAUAUGCUGGUCCUUGGAUCGGCAGAAGGCACAUGAGGAUCACCCAUGUGGUGUCGUUCG | 219 | 31.6 |  |  |
| CGUGCGUCGACAGGAUAUACAGAUUGGCUCCGGUACAUGAGGAUCACCCAUGUAGAAGGGUCACGCGCGGAUAGAACAUUCUAA | 9.09 | 40.3 |  |  |
| CGUGGACAUGAGGAUCACCCAUGUGAGGAUAUCGGCUGGUACGUGUUGGCUGGCAUCUCGAGAAGGCACAUAGU | 43.8 | 80.4 |  |  |
| CGUGUCAUCGAGAAGGCCUCAACAUGAGGAUCACCCAUGUUGUAAUAUGGGAGGAUAUCGAUGAUACAGCUACGUUUCGUAGCU |  |  | 18.8 | 5.8 |
| CGUGUCGUAUGAGGAUAUGGUCAGCUUUGCUGACCAGAAGGCAUGUCAAUAGACAUGAGGAUCACCCAUGUAGUAAAGACACGA |  |  | 378 | 40.6 |
| CGUGUUAUCGAAGGAUAUGGAUACAUGAGGAUCACCCAUGUAUAUUUUGUGAUCAAGUUUAAGAUCCAGAAGGUCGUAUACACG | 54.9 | 119 |  |  |
| CGUGUUGACGAAGGAUAUGGAUACAUGAGGAUCACCCAUGUUUAAUUUGUGAUUUUGUUAAAGUACCAGAAGGUCGAAUACACG | 142 | 118 |  |  |

| Sequence | apparent Kd [1] [nM] | apparent Kd [2] [nM] | apparent Kd [3] [nM] | apparent Kd [4] [nM] |
| --- | --- | --- | --- | --- |
| CGUUGGUUAGGAUAUGCCCUCCUGGUGGGAAGGCCGGGUGGGUAGAAGGGACAUGAGGAUCACCCAUGUAUGGA | 72.3 | 26.8 |  |  |
| CUAAAUCAUGUAGGAUAUGCAUGGCGAAGCUACGCAGAAGGACAUGAGGAUCACCCAUGUCACUCCGUCUGCGUACAGACGGAG | 19.7 | 92.3 |  |  |
| CUAAAUCAUGUAGGAUAUGCAUGGCGAAGCUACGCAGAAGGACAUGAGGAUCACCCAUGUCUCUCCGUCUGCGUACAGACGGAG | 20.5 | 119 |  |  |
| CUAAUUCAUGUAGGAUAUGCGUGGCGAAGCUAUGCAGAAGGACAUGAGGAUCACCCAUGUCUUUCCGUCUGCGUACAGACGGAA | 24.7 | 201 |  |  |
| CUACAUGAGGAUCACCCAUGUGCGCACUGGAUCAGUGCGCGCAGAAGGGCCAUGGAGAAAGCCAGGCAGGAUAUGCAAAGGGCU |  |  | 288 | 226 |
| CUAGAUAUGUAAGGAUAUAUAGUGGAAUACACUAUAGAAGGUAUGUGAUAACAUGAGGAUCACCCAUGUCAUUGGAUAUCUAGA |  |  | 67.5 | 60.3 |
| CUAGCAUACCGAGGAUAUUCAUAUAAUAAAUAAACAUGAGGAUCACCCAUGUGGCGAAAGCCUAGGGAGAAGGCGGAAUGCUAC |  |  | 162 | 27 |
| CUAGCGAGUGAGAAGGCCAGCUUUUAUACAUGAGGAUCACCCAUGUAGCCCUAAAGGGUAUGCAUGGAGGAUAUCACGAGCCUG |  |  | 11.7 | 7.03 |
| CUAGUACAUGAGGAUCACCCAUGUCAGGAUAUUGGAUAUGCCUUGGAAUACGUGUUUACAAGAAGGGACUAUAG | 18.7 | 19.2 |  |  |
| CUAUACAUAUCAGGAUAUCAUCGAGUGGAUUAACACAGUGAUUACAUGAGGAUCACCCAUGUGCUUGAGAAGGGAUUACUAUUU | 14.6 | 12.9 |  |  |
| CUAUAUAAUACCUCAUGUACAUGAGGAUCACCCAUGUUAACUAAGGAUAUAUAUAUAUUAAUAAUGUAGAAGGUAGUACUAUUU | 16 | 11.8 |  |  |
| CUAUAUAUAUGAGGAUAUGUAUAUCCAACAUGAGGAUCACCCAUGUUGAGGAUCACCCAUGUAAAGCAGAAGGCAUAUAUAUAG |  |  | 22.7 | 13.4 |
| CUAUCGAGGUCACUCGUUAUCACACCAGAAGGGACGGAGGCACAUGAGGAUCACCCAUGUCCUAGUCAGGAUAUGGGUGAGUAG |  |  | 25.6 | 5.16 |
| CUAUUCCGAGGAUAUACAUGAGGAUCACCCAUGUCGGGCCUCAGCGUUUAGCGCGUAAGUAGAAGGUGGGUUUC | 32.3 | 37.8 |  |  |
| CUAUUGCGAGGAUAUGAUUUAAAUAACAUGAGGAUCACCCAUGUUUUUACGUUGUUAUGUUCAGAAGGCGUAUUGU | 40.1 | 26.3 |  |  |
| CUAUUGCUAACAGGAUAUAUGAGUCCUACAUGAGGAUCACCCAUGUAGGUGAUCAGCCGUGAUUAGUAGAAGGGUUAGCAAUAG |  |  | 12.2 | 6.91 |
| CUAUUGGCAGGAUAUGCUUUUUUAGACAUGAGGAUCACCCAUGUGAUGAAUAUUGGGUUUGCAGAAGGGCCUGAAU | 75.1 | 111 |  |  |
| CUAUUUAGUGCCUCAUGUACAUGAGGAUCACCCAUGUUAACUUAGGAUAUAUUUAUAUUGAUAGAGUAGAAGGAAGUACUAUUU | 22 | 18.8 |  |  |
| CUCAAACAUGAGGAUCACCCAUGUGUUGUCAUGGGAGGAUAUCCAAGUUCGUUGUAGUCGGGAGAAGGCCUAUGUC |  |  | 213 | 41.1 |
| CUCAAACAUGAGGAUCACCCAUGUGUUGUCAUGGGAGGAUAUCCCAGUUCGGUGACGUCGGGAGAAGGCCUAUGUC |  |  | 113 | 35.2 |
